{"data": "Measured values of several laboratories", "ALOX5": "Polyunsaturated fatty acid 5-lipoxygenase (ALOX5, Homo sapiens, UniProt P09917)", "HTR1D": "5-hydroxytryptamine receptor 1D (HTR1D, Homo sapiens, UniProt P28221)"}
{"SMILES": "CSCC[C@H](NC(=O)[C@@H]1CCCN1C(=O)CNC(=O)c1ccc2c(c1)C(=O)OC21c2ccc(O)cc2Oc2cc(O)ccc21)C(=O)N[C@@H](CCC(N)=O)C(=O)N[C@H](C(=O)N[C@@H](CO)C(=O)N[C@H](C(=O)N1CCC[C@H]1C(=O)N[C@@H](CCCCN)C(=O)N[C@@H](CC(N)=O)C(=O)NCC(=O)O)[C@@H](C)OP(=O)(O)O)[C@@H](C)O", "target": "Serine/threonine-protein kinase PLK2, polo-box (PLK2, Homo sapiens, UniProt Q9NYY3)", "effect on": "binding", "method": "FP", "measurement": "Kd", "value": "0.0504 µM"}
{"SMILES": "CCCCCc1cc(O)c2c(c1)OC(C)(CCC=C(C)C)C=C2 (stereo not shown)", "target": "ALOX5", "effect on": "enzyme activity in cells", "action": "inhibitor", "measurement": "IC50", "value": "1.5 µM"}
{"SMILES": "Cn1cc(-c2cc(F)cc(N3CCn4c(cc5c4CCCC5)C3=O)c2CO)cc(Nc2ccc(N3CCN(C4COC4)CC3)cn2)c1=O", "target": "Tyrosine-protein kinase Yes (YES1, Homo sapiens, UniProt P07947)", "effect on": "enzyme activity", "action": "inhibitor", "method": "FRET", "measurement": "Ki", "value": "0.637 µM"}
{"SMILES": "CC(C)Cc1ccc([C@H](C)C(=O)O)cc1", "target": "Histone acetyltransferase KAT2B (KAT2B, Homo sapiens, UniProt Q92831)", "effect on": "enzyme activity", "action": "inhibitor", "method": "mobility shift", "measurement": "IC50", "value": "~6000 µM"}
{"SMILES": "CC[C@H]1NC(=O)[C@@H]2CSC(=N2)[C@@H](Cc2ccccc2)N(C)C(=O)[C@@H]2CCCN2C(=O)[C@H](C(C)C)N(C)C(=O)[C@H](Cc2ccccc2)OC(=O)[C@H](C)[C@@H](C)NC(=O)[C@@H]([C@@H](C)O)NC(=O)[C@@H](CC(C)C)N(C)C(=O)[C@@H]2CSC1=N2", "target": "Dipeptidyl peptidase 8 (Homo sapiens, UniProt Q6V1X1)", "effect on": "enzyme activity", "action": "inhibitor", "measurement": "IC50", "value": "11.5 µM"}
{"SMILES": "C#CCNC(=O)c1cc2ccc(N(CC)CC)cc2oc1=O", "target": "Acetylcholinesterase (Ache, Mus musculus, UniProt P21836)", "effect on": "enzyme activity", "action": "inhibitor", "method": "Ellman", "pH": "pH 7.6", "measurement": "IC50", "value": "1 µM"}
{"SMILES": "NCCC[C@H](N)C(=O)O", "target": "Arginase (Schistosoma mansoni, UniProt Q6WVP6)", "effect on": "enzyme activity", "action": "inhibitor", "method": "absorbance", "measurement": "Ki", "value": "1900 µM"}
{"SMILES": "COc1ccccc1N1CCN(Cc2coc3ccc(C)cc3c2=O)CC1", "target": "HTR1D", "effect on": "ligand displacement", "method": "radioligand", "measurement": "Ki", "value": "0.464 µM"}
{"SMILES": "CC(C)S[C@@H]1O[C@H](CO)[C@H](O)[C@H](O)[C@H]1O", "target": "Beta-galactosidase (lacZ, Escherichia coli K-12, UniProt P00722)", "effect on": "enzyme activity", "action": "inhibitor", "method": "fluorescence", "measurement": "Ki", "value": "36 µM"}
{"SMILES": "O=C(CCCN1CCN(c2ccccc2)CC1)c1ccc(F)cc1", "target": "HTR1D", "effect on": "ligand displacement", "method": "radioligand", "measurement": "Ki", "value": "0.169 µM"}
{"SMILES": "COc1cc(Nc2ncc(F)c(Nc3ccc4c(n3)NC(=O)C(C)(C)O4)n2)cc(OC)c1OC", "target": "ALOX5", "effect on": "enzyme activity", "action": "inhibitor", "measurement": "IC50", "value": "5.01 µM"}
{"SMILES": "CC(C)[C@H](NC(=O)[C@H](CCCNC(=N)N)NC(=O)N[C@@H](Cc1ccccc1)C(=O)O)C(=O)N[C@H](C=O)CCCNC(=N)N", "target": "Transmembrane protease serine 2 (TMPRSS2, Homo sapiens, UniProt O15393)", "effect on": "enzyme activity", "action": "inhibitor", "method": "fluorescence", "pH": "pH 8", "measurement": "IC50", "value": "0.38 µM"}
{"SMILES": "CSCC[C@H](NC(=O)[C@H](Cc1c[nH]c2ccccc12)NC(=O)CNC(=O)[C@H](Cc1ccc(O)cc1)NC(=O)[C@H](C)NC(=O)[C@@H](CCC(=O)O)NC(=O)CN1CCN(CC(=O)O)CCN(CC(=O)O)CCN(CC(=O)O)CC1)C(=O)N[C@@H](CC(=O)O)C(=O)N(C)[C@@H](Cc1ccccc1)C(N)=O", "target": "Gastrin/cholecystokinin type B receptor (Rattus norvegicus, UniProt P30553)", "effect on": "ligand displacement", "method": "radioligand", "measurement": "IC50", "value": "0.0226 µM"}
{"SMILES": "COc1ccc(C(=O)CCN2CCN(c3ccccc3F)CC2)cc1", "target": "HTR1D", "effect on": "ligand displacement", "method": "radioligand", "measurement": "Ki", "value": "0.185 µM"}
{"SMILES": "C[C@H](N)Cn1ncc2ccc3c(c21)CCCO3", "target": "HTR1D", "effect on": "ligand displacement", "method": "radioligand", "measurement": "Ki", "value": "6.9 µM"}
{"SMILES": "OC12CCCCC1C(c1ccccc1)NCC2 (stereo not shown)", "target": "Sodium-dependent serotonin transporter (Slc6a4, Rattus norvegicus, UniProt P31652)", "effect on": "ligand displacement", "method": "radioligand", "measurement": "Ki", "value": "> 20 µM"}
